In ChEMBL document CHEMBL4689842, “EUbOPEN Chemogenomics Library wave 1” (2021):
“And” between values parts separate entries of the source, which are not always exact repeats. Equal values may be shown once.

Test system: HEK-293T
Test: Multiplex assay against HEK293T;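 for Population Tubulin-Different-Phenotype (%): share of the cells with healthy nuclei that show this phenotype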
Format: toxicity, cell-based
Conditions: human
Method in brief: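 Live cells carried four stains from seeding: Hoechst33342, BioTracker Green Microtubule Cytoskeleton Dye, MitoTracker Red and Annexin V Alexa Fluor 680. They were imaged on a CQ1 microscope at 37°C and 5% CO2 after compound addition. Using CellPathfinder machine-learning gating, cells were split into Hoechst high-intensity objects or normal cells, normal cells into healthy, pyknosed or fragmented nuclei, and pyknosed cells into mitotic or apoptotic; tubulin, mitochondrial-mass and membrane-permeability phenotypes are per cents of healthy-nucleus cells.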

[1] = 12 h, 1 µM, compound concentration 1 uM, replicate 1
[2] = 12 h, 1 µM, compound concentration 1 uM, replicate 2
[3] = 12 h, 10 µM, compound concentration 10 uM, replicate 1
[4] = 12 h, 10 µM, compound concentration 10 uM, replicate 2
[5] = 24 h, 1 µM, compound concentration 1 uM, replicate 1
[6] = 24 h, 1 µM, compound concentration 1 uM, replicate 2
[7] = 24 h, 10 µM, compound concentration 10 uM, replicate 1
[8] = 24 h, 10 µM, compound concentration 10 uM, replicate 2
[9] = 48 h, 10 µM, compound concentration 10 uM, replicate 1
[10] = 48 h, 10 µM, compound concentration 10 uM, replicate 2

## CCOc1ccn(-c2ccc(F)cc2)c(=O)c1C(=O)Nc1ccc(Oc2ccnc(N)c2Cl)c(F)c1 [BMS-777607]
[1]
  Population Apoptotic (%): 25%
  Population Fragmented Nuclei (%): 14%
  Population Healthy Nuclei (%): 67%
  Population Hoechst High Intensity Objects (%): 10%
  Population Membrane Permeable-Phenotype (%): 6%
  Population Mitochondria Different-Phenotype (%): 10%
  Population Mitotic Cells (%): 75%
  Population Normal (%): 89%
  Population Pyknosed Nuclei (%): 17%
  Population Tubulin-Different-Phenotype (%): 22%
  Total Cell Count: 624
[2]
  Population Apoptotic (%): 5%
  Population Fragmented Nuclei (%): 5%
  Population Healthy Nuclei (%): 89%
  Population Hoechst High Intensity Objects (%): 2%
  Population Mitochondria Different-Phenotype (%): 16%
  Population Mitotic Cells (%): 95%
  Population Normal (%): 97%
  Population Pyknosed Nuclei (%): 5%
  Population Tubulin-Different-Phenotype (%): 48%
  Total Cell Count: 1393
[3]
  Population Apoptotic (%): 23%
  Population Fragmented Nuclei (%): 25%
  Population Healthy Nuclei (%): 50%
  Population Hoechst High Intensity Objects (%): 15%
  Population Membrane Permeable-Phenotype (%): 4%
  Population Mitochondria Different-Phenotype (%): 3%
  Population Mitotic Cells (%): 76%
  Population Normal (%): 84%
  Population Pyknosed Nuclei (%): 25%
  Population Tubulin-Different-Phenotype (%): 3%
  Total Cell Count: 432
[4]
  Population Apoptotic (%): 15%
  Population Fragmented Nuclei (%): 9%
  Population Healthy Nuclei (%): 86%
  Population Hoechst High Intensity Objects (%): 2%
  Population Membrane Permeable-Phenotype (%): 2%
  Population Mitochondria Different-Phenotype (%): 7%
  Population Mitotic Cells (%): 84%
  Population Normal (%): 97%
  Population Pyknosed Nuclei (%): 4%
  Population Tubulin-Different-Phenotype (%): 5%
  Total Cell Count: 1444
[5]
  Population Apoptotic (%): 17%
  Population Fragmented Nuclei (%): 11%
  Population Healthy Nuclei (%): 76%
  Population Hoechst High Intensity Objects (%): 10%
  Population Membrane Permeable-Phenotype (%): 10%
  Population Mitochondria Different-Phenotype (%): 12%
  Population Mitotic Cells (%): 82%
  Population Normal (%): 89%
  Population Pyknosed Nuclei (%): 12%
  Population Tubulin-Different-Phenotype (%): 40%
  Total Cell Count: 625
[6]
  Population Apoptotic (%): 9%
  Population Fragmented Nuclei (%): 10%
  Population Healthy Nuclei (%): 84%
  Population Hoechst High Intensity Objects (%): 6%
  Population Membrane Permeable-Phenotype (%): 12%
  Population Mitochondria Different-Phenotype (%): 4%
  Population Mitotic Cells (%): 90%
  Population Normal (%): 93%
  Population Pyknosed Nuclei (%): 4%
  Population Tubulin-Different-Phenotype (%): 70%
  Total Cell Count: 1553
[7]
  Population Apoptotic (%): 25%
  Population Fragmented Nuclei (%): 18%
  Population Healthy Nuclei (%): 69%
  Population Hoechst High Intensity Objects (%): 13%
  Population Membrane Permeable-Phenotype (%): 6%
  Population Mitochondria Different-Phenotype (%): 3%
  Population Mitotic Cells (%): 74%
  Population Normal (%): 86%
  Population Pyknosed Nuclei (%): 12%
  Population Tubulin-Different-Phenotype (%): 5%
  Total Cell Count: 433
[8]
  Population Apoptotic (%): 8%
  Population Fragmented Nuclei (%): 27%
  Population Hoechst High Intensity Objects (%): 2%
  Population Membrane Permeable-Phenotype (%): 5%
  Population Mitochondria Different-Phenotype (%): 1%
  Population Mitotic Cells (%): 91%
  Population Normal (%): 97%
  Population Pyknosed Nuclei (%): 2%
  Total Cell Count: 2353

## c1ccc(-c2oc3ncnc(NC[C@@H]4CCCO4)c3c2-c2ccccc2)cc1
[1]
  Population Apoptotic (%): 20%
  Population Fragmented Nuclei (%): 13% and 15%
  Population Healthy Nuclei (%): 57% and 66%
  Population Hoechst High Intensity Objects (%): 11% and 13%
  Population Mitotic Cells (%): 79%
  Population Normal (%): 88% and 86%
  Population Pyknosed Nuclei (%): 28% and 17%
  Total Cell Count: 692 and 563
[2]
  Population Healthy Nuclei (%): 74% and 83%
  Population Hoechst High Intensity Objects (%): 2% and 1%
  Population Mitotic Cells (%): 86% and 97%
  Population Normal (%): 97% and 98%
  Total Cell Count: 938 and 1825
[3]
  Population Apoptotic (%): 72%
  Population Fragmented Nuclei (%): 14%
  Population Healthy Nuclei (%): 25%
  Population Hoechst High Intensity Objects (%): 17%
  Population Membrane Permeable-Phenotype (%): 3%
  Population Mitochondria Different-Phenotype (%): 98%
  Population Mitotic Cells (%): 27%
  Population Normal (%): 82%
  Population Pyknosed Nuclei (%): 59%
  Population Tubulin-Different-Phenotype (%): 98%
  Total Cell Count: 263
[4]
  Population Apoptotic (%): 43%
  Population Fragmented Nuclei (%): 4%
  Population Healthy Nuclei (%): 31%
  Population Hoechst High Intensity Objects (%): 7%
  Population Membrane Permeable-Phenotype (%): 17%
  Population Mitochondria Different-Phenotype (%): 71%
  Population Mitotic Cells (%): 56%
  Population Normal (%): 92%
  Population Pyknosed Nuclei (%): 63%
  Population Tubulin-Different-Phenotype (%): 90%
  Total Cell Count: 218
[5]
  Population Apoptotic (%): 28% and 21%
  Population Fragmented Nuclei (%): 11% and 14%
  Population Healthy Nuclei (%): 65% and 77%
  Population Hoechst High Intensity Objects (%): 10% and 5%
  Population Mitotic Cells (%): 71% and 78%
  Population Normal (%): 89% and 94%
  Total Cell Count: 699 and 659
[6]
  Population Apoptotic (%): 8% and 3%
  Population Healthy Nuclei (%): 74%
  Population Hoechst High Intensity Objects (%): 2% and 3%
  Population Mitotic Cells (%): 91% and 96%
  Population Normal (%): 97% and 96%
  Total Cell Count: 1013 and 3002
[7]
  Population Apoptotic (%): 69%
  Population Fragmented Nuclei (%): 20%
  Population Healthy Nuclei (%): 19%
  Population Hoechst High Intensity Objects (%): 23%
  Population Membrane Permeable-Phenotype (%): 0%
  Population Mitochondria Different-Phenotype (%): 94%
  Population Mitotic Cells (%): 30%
  Population Normal (%): 76%
  Population Pyknosed Nuclei (%): 60%
  Population Tubulin-Different-Phenotype (%): 94%
  Total Cell Count: 260
[8]
  Population Apoptotic (%): 43%
  Population Fragmented Nuclei (%): 2%
  Population Healthy Nuclei (%): 31%
  Population Hoechst High Intensity Objects (%): 4%
  Population Membrane Permeable-Phenotype (%): 16%
  Population Mitochondria Different-Phenotype (%): 75%
  Population Mitotic Cells (%): 56%
  Population Normal (%): 95%
  Population Pyknosed Nuclei (%): 66%
  Population Tubulin-Different-Phenotype (%): 90%
  Total Cell Count: 222
[9]
  Population Apoptotic (%): 70%
  Population Fragmented Nuclei (%): 26%
  Population Healthy Nuclei (%): 16%
  Population Hoechst High Intensity Objects (%): 23%
  Population Membrane Permeable-Phenotype (%): 3%
  Population Mitochondria Different-Phenotype (%): 96%
  Population Mitotic Cells (%): 29%
  Population Normal (%): 76%
  Population Pyknosed Nuclei (%): 57%
  Population Tubulin-Different-Phenotype (%): 93%
  Total Cell Count: 268
[10]
  Population Apoptotic (%): 48%
  Population Fragmented Nuclei (%): 4%
  Population Healthy Nuclei (%): 64%
  Population Hoechst High Intensity Objects (%): 5%
  Population Membrane Permeable-Phenotype (%): 19%
  Population Mitochondria Different-Phenotype (%): 66%
  Population Mitotic Cells (%): 51%
  Population Normal (%): 94%
  Population Pyknosed Nuclei (%): 31%
  Population Tubulin-Different-Phenotype (%): 90%
  Total Cell Count: 272
